According to ChEMBL document CHEMBL4382270, “Total Synthesis and Biological Evaluation of Sericetin for Protection against Cisplatin-Induced Acute Kidney Injury” (J Nat Prod, 2018):
Active and inactive are the calls of the source.

What was measured:
Rattus norvegicus [1] = test: Protection against cisplatin-induced […] in Sprague-Dawley rat assessed as reversal of histopathological changes in kidney at 1 mg/kg pretreated for 24 hrs followed by cisplatin challenge and subsequent qd dosing for 5 days measured 7 days post cisplatin challenge by H and E staining based light microscopic analysis; type: functional, organism-based
Method in brief: (§1)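 Male Sprague-Dawley rats (200 ± 10 g) received a single ip cisplatin dose of 6 mg/kg in saline. Test agent 1 mg/kg in 5% DMSO/0.9% saline given once 24 h before cisplatin, then daily for 5 days. Sacrifice on day 7. Read-outs: serum BUN and creatinine by clinical chemistry, kidney H&E histology, and cleaved caspase-3 by Western blot of kidney homogenate. N = 6/group.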

NRK-52E [2] = test: Protection against cisplatin-induced apoptosis in rat NRK-52E cells assessed as reduction in cleaved caspase-3 level at 10 uM after 24 hrs by Western blot analysis; type: functional, cell-based
Method in brief: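 NRK-52E cells given cisplatin 30 μM with or without test agent 10 μM for 24 h. Cleaved (active) caspase-3 detected by Western blot and quantified by densitometry. Mean ± SEM, N = 3.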

NRK-52E [3] = test: Protection against cisplatin-induced cell damage in rat NRK-52E cells assessed as reduction in reactive oxygen species generation at 10 uM after 24 hrs by DCF staining based fluorescence microscopic analysis; type: functional
Method in brief: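 NRK-52E cells co-treated with cisplatin 30 μM and test agent 10 μM for 24 h. ROS stained with CM-H2DCFDA (DCF) and imaged by fluorescence. Percent ROS derived from DCF signal by region-of-interest quantitation. Mean ± SEM, N = 3.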

NRK-52E [4] = test: Protection against cisplatin-induced cytotoxicity in rat NRK-52E cells assessed as improvement in morphological changes after 24 hrs by microscopic analysis; type: functional, cell-based
Method in brief: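 Cells (NRK-52E) exposed to test agent at 0, 1, 10 or 50 μM plus cisplatin 30 μM for 24 h. Morphology then examined by light microscopy.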

[5] = Renal toxicity in Sprague-Dawley rat assessed as histopathological changes in kidney at 1 mg/kg administered once daily for 6 days by H and E staining based light microscopic analysis; type: organism-based; conditions: in vivo, 144 h
Method in brief: (§2)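 Male Sprague-Dawley rats (200 ± 10 g) given test agent alone at 1 mg/kg in 5% DMSO/0.9% saline, once and then daily for 5 further days. Killed on day 7. Serum BUN and creatinine measured by clinical chemistry, and kidneys examined by H&E histology.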

[6] = Renal toxicity in Sprague-Dawley rat assessed as change in serum creatinine levels at 1 mg/kg administered once daily for 6 days; type: organism-based; conditions: in vivo, 144 h; method in brief: as §2
NRK-52E [7] = test: Protection against cisplatin-induced cytotoxicity in rat NRK-52E cells assessed as increase in cell viability at 20 uM after 24 hrs by MTT assay; type: functional, cell-based
Method in brief: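 NRK52E cells given test agent at 20 μM for 24 h, with or without cisplatin 30 μM. Vehicle is DMSO at 0.2% final. Viability read by MTT. Mean ± SEM, N = 3.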

NRK-52E [8] = test: Cytotoxicity against rat NRK-52E cells assessed as effect on cell viability at 1 to 50 uM after 24 hrs by MTT assay; type: cell-based
Method in brief: (§3)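 NRK-52E rat renal tubular epithelial cells (ATCC) exposed to test agent at 0, 1, 10 or 50 μM for 24 h, with or without cisplatin 30 μM (PBS stock). Viability measured by MTT. Mean ± SEM, N = 3.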

Rattus norvegicus [9] = test: Protection against cisplatin-induced acute liver injury in Sprague-Dawley rat assessed as restoration of serum BUN levels at 1 mg/kg pretreated for 24 hrs followed by cisplatin challenge and subsequent qd dosing for 5 days measured 7 days post cisplatin challenge; type: functional, organism-based; conditions: in the assay text read “acute kidney injury” for “acute liver injury”; method in brief: as §1
NRK-52E [10] = test: Protection against cisplatin-induced cytotoxicity in rat NRK-52E cells assessed as increase in cell viability after 24 hrs by MTT assay; type: functional, cell-based; method in brief: as §3
Rattus norvegicus [11] = test: Protection against cisplatin-induced acute liver injury in Sprague-Dawley rat assessed as restoration of serum creatinine levels at 1 mg/kg pretreated for 24 hrs followed by cisplatin challenge and subsequent qd dosing for 5 days measured 7 days post cisplatin challenge; type: functional, organism-based; conditions: in the assay text read “acute kidney injury” for “acute liver injury”; method in brief: as §1
Rattus norvegicus [12] = test: Protection against cisplatin-induced […] in Sprague-Dawley rat assessed as reduction in cleaved caspase-3 level in kidneys at 1 mg/kg pretreated for 24 hrs followed by cisplatin challenge and subsequent qd dosing for 5 days measured 7 days post cisplatin challenge by Western blot analysis; type: functional, organism-based; method in brief: as §1
[13] = Renal toxicity in Sprague-Dawley rat assessed as change in serum BUN levels at 1 mg/kg administered once daily for 6 days; type: organism-based; conditions: in vivo, 144 h; method in brief: as §2
NRK-52E [14] = test: Protection against cisplatin-induced cell damage in rat NRK-52E cells assessed as reversal of mitochondrial membrane potential loss at 10 uM after 24 hrs by JC1 staining based fluorescence microscopic analysis; type: functional
Method in brief: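 After 24 h of cisplatin 30 μM with or without test agent 10 μM, NRK-52E cells stained with JC-1 and imaged by fluorescence microscopy. Red (aggregate) and green (monomer) signals quantified by ROI. Mean ± SEM, N = 3.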

Measured: Activity

CC(C)=CCOc1c2c(cc3oc(-c4ccccc4)c(OCc4ccccc4)c(=O)c13)OC(C)(C)C=C2
active: Rattus norvegicus [1] | NRK-52E [2] | NRK-52E [3] | NRK-52E [4] Dose-dependent effect | NRK-52E [7] | Rattus norvegicus [9] | NRK-52E [10] Dose-dependent effect | Rattus norvegicus [11] | Rattus norvegicus [12] | NRK-52E [14]
Non-Toxic: [5] | [6] | NRK-52E [8] | [13]
